Measurements reported in ChEMBL document CHEMBL1134325, “Diaminoindanes as microsomal triglyceride transfer protein inhibitors” (J Med Chem, 2001).

What was measured:
[1] = test system: Canis familiaris; test: Inhibition of plasma total cholesterol in the normolipidemic dogs after day 0 of oral administration of 5 mg/kg/day.; format: functional, Canis lupus familiaris
Outline: (§1)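 Normolipidemic dogs dosed once daily for 4 days by oral gavage, compound suspended in cornstarch vehicle. Plasma sampled 24 h after dosing on days 0, 2, 3 and 4, assayed for triglycerides and total cholesterol (mg/dL). Mean percent inhibition versus day-0 level is given for treated dogs; n = 6 per group; significance by one-way ANOVA, p < 0.05.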

[2] = test system: Rattus norvegicus; test: Inhibition of plasma triglycerides in normolipidemic rats after 6 hr of 10 mg/kg oral dosing; format: functional
Outline: (§2)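 Overnight-fasted normolipidemic rats received a single oral dose in cornstarch vehicle. Blood was drawn at 2, 6 and 24 h post-dose and assayed for triglycerides and total cholesterol, with free access to food after the 6 h sample. Value is mean percent inhibition versus a separate vehicle-treated group, unpaired t test p < 0.05, NS = no significant change, N = 6.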

[3] = test system: Canis familiaris; test: Inhibition of plasma total triglycerides in the normolipidemic dogs after day 3 of oral administration of 10 mg/kg/day.; format: functional, Canis lupus familiaris
[4] = test system: Canis familiaris; test: Inhibition of plasma total triglycerides in the normolipidemic dogs after day 0 of oral administration of 10 mg/kg/day.; format: functional, Canis lupus familiaris; outline: as §1
[5] = test system: Canis familiaris; test: Inhibition of plasma total cholesterol in the normolipidemic dogs after day 3 of oral administration of 10 mg/kg/day.; format: functional, Canis lupus familiaris; outline: as §1
[6] = test system: Canis familiaris; test: Inhibition of plasma total triglycerides in the normolipidemic dogs after day 0 of oral administration of 5 mg/kg/day.; format: functional, Canis lupus familiaris; outline: as §1
[7] = test system: Canis familiaris; test: Inhibition of plasma total triglycerides in the normolipidemic dogs after day 2 of oral administration of 10 mg/kg/day.; format: functional, Canis lupus familiaris; outline: as §1
[8] = test system: Canis familiaris; test: Inhibition of plasma total cholesterol in the normolipidemic dogs after day 4 of oral administration of 5 mg/kg/day. Values in the parentheses indicate mean percent inhibition for drug treated dogs.; format: functional, Canis lupus familiaris; outline: as §1
[9] = test system: Rattus norvegicus; test: Inhibition of total cholesterol in normolipidemic rats after 6 hr of 10 mg/kg oral dosing; format: functional; outline: as §2
[10] = test system: Canis familiaris; test: Inhibition of plasma total triglycerides in the normolipidemic dogs after day 2 of oral administration of 5 mg/kg/day.; format: functional, Canis lupus familiaris; outline: as §1
[11] = test system: Rattus norvegicus; test: Inhibition of total cholesterol in normolipidemic rats after 6 hr of 50 mg/kg oral dosing; format: functional; outline: as §2
[12] = test system: Rattus norvegicus; test: Inhibition of plasma triglycerides in normolipidemic rats after 2 hr of 10 mg/kg oral dosing; format: functional; outline: as §2
[13] = test system: Canis familiaris; test: Inhibition of plasma total cholesterol in the normolipidemic dogs after day 4 of oral administration of 10 mg/kg/day. Values in the parentheses indicate mean percent inhibition for drug treated dogs.; format: functional, Canis lupus familiaris; outline: as §1
[14] = test system: Canis familiaris; test: Inhibition of plasma total cholesterol in the normolipidemic dogs after day 2 of oral administration of 10 mg/kg/day.; format: functional, Canis lupus familiaris; outline: as §1
[15] = test system: Canis familiaris; test: Inhibition of plasma total cholesterol in the normolipidemic dogs after day 2 of oral administration of 5 mg/kg/day.; format: functional, Canis lupus familiaris; outline: as §1
[16] = test system: Canis familiaris; test: Inhibition of plasma total cholesterol in the normolipidemic dogs after day 3 of oral administration of 5 mg/kg/day.; format: functional, Canis lupus familiaris; outline: as §1
[17] = test system: Canis familiaris; test: Inhibition of plasma total triglycerides in the normolipidemic dogs after day 4 of oral administration of 5 mg/kg/day.; format: functional, Canis lupus familiaris
[18] = test system: Rattus norvegicus; test: Inhibition of plasma triglycerides in normolipidemic rats after 2 hr of 50 mg/kg oral dosing; format: functional; outline: as §2
[19] = test system: Rattus norvegicus; test: Inhibition of plasma triglycerides in normolipidemic rats after 24 hr of 10 mg/kg oral dosing; no significant change; format: functional, organism-based; parameters: dose 10 mg/kg; outline: as §2
[20] = test system: Rattus norvegicus; test: Inhibition of total cholesterol in normolipidemic rats after 2 hr of 50 mg/kg oral dosing; format: functional; outline: as §2
[21] = test system: Canis familiaris; test: Inhibition of plasma total triglycerides in the normolipidemic dogs after day 4 of oral administration of 10 mg/kg/day. Values in the parentheses indicate mean percent inhibition for drug treated dogs.; format: functional, Canis lupus familiaris
[22] = test system: Canis familiaris; test: Inhibition of plasma total triglycerides in the normolipidemic dogs after day 3 of oral administration of 5 mg/kg/day.; format: functional, Canis lupus familiaris
[23] = test system: Canis familiaris; test: Inhibition of plasma total cholesterol in the normolipidemic dogs after day 0 of oral administration of 10 mg/kg/day.; format: functional, Canis lupus familiaris; outline: as §1
[24] = test system: Rattus norvegicus; test: Inhibition of plasma triglycerides in normolipidemic rats after 6 hr of 50 mg/kg oral dosing; format: functional; outline: as §2
[25] = test system: Rattus norvegicus; test: Inhibition of total cholesterol in normolipidemic rats after 2 hr of 10 mg/kg oral dosing; format: functional; outline: as §2
[26] = molecular target: T1, Microsomal triglyceride transfer protein large subunit (Homo sapiens, UniProt P55157); test: In vitro inhibitory activity against MTP using MTP transfer assay
T1 sequence (P55157 whole entry): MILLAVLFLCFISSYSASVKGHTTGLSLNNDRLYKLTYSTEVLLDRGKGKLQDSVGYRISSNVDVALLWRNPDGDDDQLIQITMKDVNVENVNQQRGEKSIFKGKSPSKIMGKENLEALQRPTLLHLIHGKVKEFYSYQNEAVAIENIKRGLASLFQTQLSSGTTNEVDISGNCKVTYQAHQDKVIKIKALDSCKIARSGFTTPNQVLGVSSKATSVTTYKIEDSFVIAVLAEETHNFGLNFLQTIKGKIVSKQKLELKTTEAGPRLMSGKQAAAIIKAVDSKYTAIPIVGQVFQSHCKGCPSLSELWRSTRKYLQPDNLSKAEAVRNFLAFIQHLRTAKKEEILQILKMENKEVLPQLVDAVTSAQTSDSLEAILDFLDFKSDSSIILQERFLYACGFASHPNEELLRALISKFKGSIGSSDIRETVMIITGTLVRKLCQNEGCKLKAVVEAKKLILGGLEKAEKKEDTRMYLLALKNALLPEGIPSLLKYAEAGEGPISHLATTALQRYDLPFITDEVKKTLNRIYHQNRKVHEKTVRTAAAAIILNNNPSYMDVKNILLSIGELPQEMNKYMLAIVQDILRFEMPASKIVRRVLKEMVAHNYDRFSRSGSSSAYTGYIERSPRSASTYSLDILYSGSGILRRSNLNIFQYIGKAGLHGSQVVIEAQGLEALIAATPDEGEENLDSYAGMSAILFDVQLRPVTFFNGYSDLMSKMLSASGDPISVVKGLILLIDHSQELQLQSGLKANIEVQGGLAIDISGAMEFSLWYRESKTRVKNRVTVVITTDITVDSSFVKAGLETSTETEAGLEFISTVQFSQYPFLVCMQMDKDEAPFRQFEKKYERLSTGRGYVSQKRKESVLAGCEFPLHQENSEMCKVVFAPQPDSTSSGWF

[27] = test system: Rattus norvegicus; test: Inhibition of plasma triglycerides in normolipidemic rats after 24 h of 50 mg/kg oral dosing; no significant change; format: functional, organism-based; parameters: dose 50 mg/kg; outline: as §2
[28] = test system: Rattus norvegicus; test: Inhibition of total cholesterol in normolipidemic rats after 24 hr of 50 mg/kg oral dosing; format: functional; outline: as §2
[29] = test system: Rattus norvegicus; test: Inhibition of total cholesterol in normolipidemic rats after 24 hr of 10 mg/kg oral dosing; no significant change; format: functional, organism-based; parameters: dose 10 mg/kg; outline: as §2

## Cc1cccc(C(=O)Nc2ccc3c(c2)C[C@@H](NCc2ccccn2)C3)c1-c1ccc(C(F)(F)F)cc1
[1]
  Lipid level: 130 mg/dL
[2]
  Reduction: 47%
[3]
  Lipid level: <27 mg/dL
[4]
  Lipid level: 46 mg/dL
[5]
  Lipid level: <54 mg/dL
[6]
  Lipid level: 36 mg/dL
[7]
  Lipid level: <26 mg/dL
[8]
  Lipid level: <94 mg/dL
[9]
  Reduction: 35%
[10]
  Lipid level: 38 mg/dL
[11]
  Reduction: 57%
[12]
  Reduction: 86%
[13]
  Lipid level: <36 mg/dL
[14]
  Lipid level: <69 mg/dL
[15]
  Lipid level: <110 mg/dL
[16]
  Lipid level: <99 mg/dL
[17]
  Lipid level: 32 mg/dL
[18]
  Reduction: 91%
[19]
  NS: no significant change
[20]
  Reduction: 40%
[21]
  Lipid level: <23 mg/dL
[22]
  Lipid level: 41 mg/dL
[23]
  Lipid level: 125 mg/dL
[24]
  Reduction: 88%
[25]
  Reduction: 34%
[26]
  IC50: 100 nM
[27]
  NS: no significant change
[28]
  Reduction: 29%
[29]
  NS: no significant change
